Published values from different studies.
Protocols differ between the studies behind these lines.
Organism: Klebsiella pneumoniae
Read-out: microbial growth

SMILES	method	strain	time	notes	MIC
NC1CCCCc2c1[nH]c1ccc(Br)cc21 (stereo not drawn)	broth dilution	ATCC10031			16 µg/mL
NC[C@@H]1O[C@H](O[C@H]2[C@@H](O)[C@H](O[C@@H]3[C@@H](O)[C@H](N)C[C@H](N)[C@H]3O[C@H]3O[C@H](CO)[C@@H](O)[C@H](O)[C@H]3N)O[C@@H]2CO)[C@H](N)[C@@H](O)[C@@H]1O					1 µg/mL
CC(C)(O/N=C(\C(=O)N[C@@H]1C(=O)N2C(C(=O)[O-])=C(C[n+]3ccccc3)CS[C@H]12)c1csc(N)n1)C(=O)O	broth dilution	ATCC700603			5 µM
CN(C)Cc1ccc2c(N(C)C)c3c(c(O)c2c1)C(=O)C1=C(O)[C@]2(O)C(=O)C(C(N)=O)=C(O)[C@@H](N(C)C)[C@@H]2C[C@@H]1C3	broth dilution	ATCC13883			4 µg/mL
CC(C)(O/N=C(\C(=O)N[C@@H]1C(=O)N2C(C(=O)[O-])=C(C[n+]3ccccc3)CS[C@H]12)c1csc(N)n1)C(=O)O			18 h	clinical isolate	> 128 µg/mL
CC1=NN(CNC(=O)c2ccccc2)C(=O)C1=NNn1c(-c2ccccc2)nc2ccccc2c1=O	broth dilution		24 h		51.9 µM
Cc1c(CN(C)C(=O)/C=C/c2cnc3c(c2)CC(NC(=O)OC(C)(C)C)C(=O)N3)oc2ccccc12 (stereo not drawn)	broth dilution				> 32 µg/mL
CCc1c(Cl)c(O)c(Cl)c(O)c1C(=O)O[C@H]1[C@H](O)[C@H](OC)[C@H](OC/C2=C\C=C\C[C@H](O)/C(C)=C/[C@H](CC)[C@@H](O[C@@H]3OC(C)(C)[C@@H](OC(=O)C(C)C)[C@H](O)[C@@H]3O)/C(C)=C/C(C)=C/C[C@@H]([C@@H](C)O)OC2=O)O[C@@H]1C	broth dilution	ATCC700603			320 µM
NCCCNC1CCCCc2c1[nH]c1ccc(Br)cc21 (stereo not drawn)	broth dilution	ATCC10031			8 µg/mL
NCC[C@H](O)C(=O)N[C@@H]1C[C@H](N)[C@@H](O[C@H]2O[C@H](CN)[C@@H](O)[C@H](O)[C@H]2O)[C@H](O)[C@H]1O[C@H]1O[C@H](CO)[C@@H](O)[C@H](N)[C@H]1O					1 µg/mL
CN(C)c1ccc(-c2ccc3cc4c(c(O)c3c2)C(=O)C2=C(O)[C@]3(O)C(=O)C(C(N)=O)=C(O)[C@@H](N(C)C)[C@@H]3C[C@@H]2C4)cc1	broth dilution	ATCC13883			32 µg/mL
C[C@@H](O)[C@H]1C(=O)N2C(C(=O)O)=C(S[C@@H]3CN[C@H](C(=O)N(C)C)C3)[C@H](C)[C@H]12	broth dilution	ATCC700603			0.63 µM
CC1(C)S[C@@H]2[C@H](NC(=O)COc3ccccc3)C(=O)N2[C@H]1C(=O)O	broth dilution	ATCC10031	18 h		4 µg/mL
CCCCCCC#Cc1cncc(-c2nnc(SCc3ccc(Cl)cc3)n2C)c1					≥ 20 µg/mL
CN(C)[C@@H]1C(O)=C(C(N)=O)C(=O)[C@@]2(O)C(O)=C3C(=O)c4c(cc5ccc(CN6CC(C#N)C6)cc5c4O)C[C@H]3C[C@@H]12	broth dilution	ATCC13883			16 µg/mL
C=C[C@]1(C)C[C@@H](OC(=O)CS[C@@H]2C[C@H]3CC[C@@H](C2)N3C)[C@]2(C)[C@H](C)CC[C@]3(CCC(=O)[C@H]32)[C@@H](C)[C@@H]1O	broth dilution	ATCC700603			160 µM
CN(Cc1ccc2cc3c(c(O)c2c1)C(=O)C1=C(O)[C@]2(O)C(=O)C(C(N)=O)=C(O)[C@@H](N(C)C)[C@@H]2C[C@@H]1C3)c1ccccc1	broth dilution	ATCC13883			32 µg/mL
NC1CCc2c1[nH]c1ccc(Cl)c(Cl)c21 (stereo not drawn)	broth dilution	ATCC10031			8 µg/mL
CN[C@H](CC(C)C)C(=O)N[C@H]1C(=O)N[C@@H](CC(N)=O)C(=O)N[C@H]2C(=O)N[C@H]3C(=O)N[C@H](C(=O)N[C@H](C(=O)O)c4cc(O)cc(O)c4-c4cc3ccc4O)[C@H](O)c3ccc(c(Cl)c3)Oc3cc2cc(c3O[C@@H]2O[C@H](CO)[C@@H](O)[C@H](O)[C@H]2O[C@H]2C[C@](C)(N)[C@H](O)[C@H](C)O2)Oc2ccc(cc2Cl)[C@H]1O	broth dilution	ATCC43816			> 128 µM
CO[C@H]1/C=C/O[C@@]2(C)Oc3c(C)c(O)c4c(O)c(c(/C=N/N5CCN(C)CC5)c(O)c4c3C2=O)NC(=O)/C(C)=C\C=C\[C@H](C)[C@H](O)[C@@H](C)[C@@H](O)[C@@H](C)[C@H](OC(C)=O)[C@@H]1C		ATCC13882			16 µg/mL

SMILES	method	strain	time	notes	MIC
CC1=NN(CNC(=O)c2ccccn2)C(=O)C1=NNn1c(-c2ccccc2)nc2ccccc2c1=O	broth dilution		24 h		52 µM
CCCCCCC#Cc1cncc(-c2nnc(SCc3ccc(C#N)cc3)n2C)c1					≥ 20 µg/mL
CC[C@H]1OC(=O)[C@H](C)C(=O)[C@H](C)[C@@H](O[C@@H]2O[C@H](C)C[C@H](N(C)C)[C@H]2O)[C@](C)(OC)C[C@@H](C)C(=O)[C@H](C)[C@H]2N(CCCCn3cnc(-c4cccnc4)c3)C(=O)O[C@]12C	broth dilution	ATCC700603			40 µM
NC[C@H]1O[C@H](O[C@H]2[C@H](O)[C@@H](O[C@H]3O[C@H](CO)[C@@H](O)[C@H](N)[C@H]3O)[C@H](N)C[C@@H]2N)[C@H](N)C[C@@H]1O					0.5 to 1 µg/mL
CCCCCCC#Cc1cncc(-c2nnc(SCc3ccc([N+](=O)[O-])o3)n2C2CC2)c1					≥ 20 µg/mL
CC1=NN(CNc2ccc(C(=O)O)cc2)C(=O)C1=NNn1c(-c2ccccc2)nc2ccccc2c1=O	broth dilution		24 h		50.5 µM
Cc1c(CN(C)C(=O)/C=C/c2cnc3c(c2)CC(CCN)C(=O)N3)oc2ccccc12.Cl (stereo not drawn)	broth dilution	BAA2473			16 µg/mL
CN(C)[C@@H]1C(O)=C(C(N)=O)C(=O)[C@@]2(O)C(O)=C3C(=O)c4c(cc5ccc(-c6cccnc6)cc5c4O)C[C@H]3C[C@@H]12	broth dilution	ATCC13883			32 µg/mL
CO[C@H]1/C=C/O[C@@]2(C)Oc3c(C)c(O)c4c(O)c(c(/C=N/N5CCN(C)CC5)c(O)c4c3C2=O)NC(=O)/C(C)=C\C=C\[C@H](C)[C@H](O)[C@@H](C)[C@@H](O)[C@@H](C)[C@H](OC(C)=O)[C@@H]1C	broth dilution	ATCC700603			10 µM
CC(C)Oc1c(NC(=O)c2ccc(NC(=O)[C@H](CC(N)=O)NC(=O)c3ccc(NC(=O)c4ccc(C#N)cn4)cc3)cc2)ccc(C(=O)Nc2ccc(C(=O)O)cc2)c1O		DSM30104			> 64 µg/mL
CC1=NN(CNc2c(O)c(S(=O)(=O)O)cc3ccccc23)C(=O)C1=NNn1c(-c2ccccc2)nc2ccccc2c1=O	broth dilution		24 h		83.7 µM
O=C(Nc1ccc(F)c(Cl)c1)c1cc(Cl)ccc1O	broth dilution	BAA1705			> 64 µg/mL
O=C1NN=C(N=Cc2ccccc2O)C1=NNn1c(-c2ccccc2)nc2ccccc2c1=O	broth dilution		24 h		55.4 µM
CCCCCCC#Cc1cncc(-c2nnc(SCc3ccc(Cl)c(F)c3)n2C)c1					≥ 20 µg/mL
CC(C)Oc1c(NC(=O)c2ccc(NC(=O)c3ccc(NC(=O)[C@H](CC(N)=O)NC(=O)c4ccc(NC(=O)c5ccc(C#N)cn5)cc4)cc3)c(OC(C)C)c2O)ccc(C(=O)O)c1O		DSM30104			4 µg/mL
CC(=O)O[C@H]1C[C@@]2(C)[C@@H](C[C@@H](O)[C@H]3[C@@]4(C)CC[C@@H](O)[C@@H](C)[C@@H]4CC[C@@]32C)/C1=C(\CCC=C(C)C)C(=O)O	broth dilution	ATCC700603			640 µM
O=C1NN=C(N=Cc2ccc(O)cc2O)C1=NNn1c(-c2ccccc2)nc2ccccc2c1=O	broth dilution		24 h		53.5 µM
C[C@@H]1O[C@@H]1P(=O)(O)O	broth dilution	ATCC700603			80 µM
O=C(Nc1ccc2c(c1)OC(F)(F)O2)Nc1ccc(Cl)c(C(F)(F)F)c1		DSM30104			> 100 µM
